Experimental data collected from several papers.
Each line is one published result; the experiments were not run side by side.
Target: 5'-AMP-activated protein kinase catalytic subunit alpha-2 (PRKAA2, Homo sapiens, UniProt P54646)

SMILES | observed | technique | concentration | remaining binding
Cc1nc(N2CC[C@@H](O)C2)ncc1-c1cc(C(F)(F)F)cc2[nH]ncc12 | cell-free assay | competition with immobilised ligand | 1 µM | 100%
O=C(NCC1CCOCC1)c1n[nH]cc1NC(=O)c1c(F)cccc1F | binding | competition with immobilised ligand | 1 µM | 100%
O=C(c1ccc(Nc2ncc(Cl)c(-c3cc4ccccc4s3)n2)cc1)N1CCC(N2CCCC2)CC1 | binding | competition with immobilised ligand | 1 µM | 4%
Cc1c(NC(=O)c2cc(C(N)=O)nc3cc(F)ccc23)c(C(F)(F)F)nn1Cc1ccc(C(C)(C)C)cc1 | cell-free assay | competition with immobilised ligand | 1 µM | 100%
COc1ccnn2ncc(-c3ccnc(N(C)C)n3)c12 | binding |  | 1 µM | 79%
O=C(NS(=O)(=O)c1ccc(NCC2CCOCC2)c([N+](=O)[O-])c1)c1ccc(N2CCN(Cc3ccc(C(F)(F)F)cc3-c3ccc(Cl)cc3)CC2)cc1Oc1cnc2[nH]ccc2c1 | cell-free assay | competition with immobilised ligand | 1 µM | 100%
O=C(NCCCN1CCOCC1)c1ccc(Nc2nccc(-c3cc4ccccc4s3)n2)cc1 | binding | competition with immobilised ligand | 1 µM | 41%
O=C(NCc1ncc(C(F)(F)F)cc1Cl)c1ccc2c(c1)C1(CCS(=O)(=O)CC1)[C@H](C1CC1)N2S(=O)(=O)c1ccc(F)cc1 | cell-free assay | competition with immobilised ligand | 1 µM | 100%
COc1cnc(Nc2cccc(S(N)(=O)=O)c2)nc1N1CCN(c2ccccc2)CC1 | binding | competition with immobilised ligand | 1 µM | 100%
CN(C)c1ncnc(-c2ccc3nc(Nc4cc(CN5CCN(C(=O)CC(F)(F)F)CC5)ccn4)[nH]c3c2)c1Cl | cell-free assay | competition with immobilised ligand | 1 µM | 100%
CN(CCCC(F)(F)F)c1nccc(-c2cnn3ncccc23)n1 | binding |  | 1 µM | 100%
CC(=O)c1c(NS(C)(=O)=O)c2cc(-c3ccc(Cl)cc3)c(-c3ccc(Cl)cc3Cl)nc2n(C)c1=O | cell-free assay | competition with immobilised ligand | 1 µM | 85%
CN(C)c1nccc(-c2cnc3ncccn23)n1 | binding |  | 1 µM | 80%
CCC(=O)N[C@@H]1CC[C@H](C(=O)N(C)c2ccc(-c3nc4ccccc4o3)cc2)C1 | cell-free assay | competition with immobilised ligand | 1 µM | 74%
C[C@@H](c1ccc(-n2cnc3c(N)ncnc32)cc1)N1CCc2nn(C)c(Cc3ccccc3)c2C1=O | binding | competition with immobilised ligand | 0.1 µM | 100%
N[C@@H]1CCN(c2nccc(-c3cnn4ncccc34)n2)C1 | binding |  | 1 µM | 98%
COc1ncc2cc3ccccc3nc2c1C#N | cell-free assay | competition with immobilised ligand | 5 µM | 96%
O=C(NCCCN1CCOCC1)c1ccc(Nc2ncc(Cl)c(-c3ccc(Cl)s3)n2)cc1 | binding | competition with immobilised ligand | 1 µM | 17%
c1cnn2ncc(-c3ccnc(N4CCC45COC5)n3)c2c1 | binding |  | 1 µM | 91%
Nc1ncc2c(n1)-c1c([nH]c3ccc(C#CC4CC4)cc13)CCCC2 | binding | competition with immobilised ligand | 1 µM | 85%
C[C@@H]1CCN(c2nccc(-c3cnn4ncccc34)n2)C1 | binding |  | 1 µM | 74%
CCN1CCN(Cc2ccc(C(=O)Nc3ccc(C)c(Oc4ccc5c(c4)CC(=O)N5)c3)cc2C(F)(F)F)CC1 | binding | competition with immobilised ligand | 1 µM | 100%
